Bioassay records from PubChem BioAssay.
GASC1 inh = blocks human GASC-1 (KDM4C) demethylase activity | Q9H3R0 | GST-KDM4C 2-372, H3K9me3 peptide, LANCE TR-FRET | inhibition, % at 12.5 µM | 0.15% of 96,000 active | AID 720574;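 active means mean replicate inhibition above about 25%, with at least 55% of replicates also reaching it, limit read from the data, passing the limit was not always enough; inconclusive means only one of those two conditions met; inactive means neither condition met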
Target sequence (Q9H3R0 2-372 limits assumed): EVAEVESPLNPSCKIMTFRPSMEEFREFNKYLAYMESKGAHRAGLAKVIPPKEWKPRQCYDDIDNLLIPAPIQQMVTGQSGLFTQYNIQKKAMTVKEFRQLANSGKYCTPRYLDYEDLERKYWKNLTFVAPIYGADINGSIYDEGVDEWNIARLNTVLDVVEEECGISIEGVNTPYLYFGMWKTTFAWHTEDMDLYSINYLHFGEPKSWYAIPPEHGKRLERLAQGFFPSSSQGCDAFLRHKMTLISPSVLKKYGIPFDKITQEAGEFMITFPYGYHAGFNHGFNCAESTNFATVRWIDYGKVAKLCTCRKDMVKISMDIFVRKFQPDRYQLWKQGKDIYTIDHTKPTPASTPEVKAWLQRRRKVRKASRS
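Material: N-terminal GST-fused human GASC-1 (KDM4C) fragment, residues 2-372. Input: 10 nM enzyme. Incubation: enzyme reaction 30 min, then detection 60 min, both room temperature. Doses: one test concentration per compound. Read-out basis: inhibition from TR-FRET ratio decrease. Detection: LANCE TR-FRET, excitation 340 nm, emissions 618 and 671 nm.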
IDH1 mut inh = blocks human IDH1 R132H reductase activity | 0.18% of 70,000 active | O75874 | diaphorase/resazurin fluorescence, 60 min | AID 624101 | inhibition, % at 10 µM; in the data active means inhibition above about 34%; inconclusive means no clear call, values can overlap the other calls; inactive means below about 11%
Of the large screens only hits and unclear results are named; the others gave an inactive call. The entries come from a sample that favours hits as a whole.

COc1ccc(-c2cnc3c(c2)C(=O)N([C@H](C)CO)C[C@H](C)[C@@H](CN(C)C(=O)Cc2ccncc2)O3)cc1	none
CC(=O)N(C)C[C@@H]1Oc2ncc(-c3ccc(C#N)cc3)cc2C(=O)N([C@H](C)CO)C[C@H]1C	none
CO[C@H]1CN(C)C(=O)c2ccc(NS(=O)(=O)c3cccc(Cl)c3)cc2OC[C@@H](C)NC[C@@H]1C	none
Cc1ccc(S(=O)(=O)N(C)C[C@H]2Oc3cc(-c4cccc(F)c4)ccc3S(=O)(=O)N([C@@H](C)CO)C[C@@H]2C)cc1	GASC1 inh 45, IDH1 mut inh 87
COc1ccc(-c2ccc3c(c2)O[C@H](CN(C)C(=O)c2ccccc2F)[C@H](C)CN([C@@H](C)CO)S3(=O)=O)cc1	none
Cc1ccccc1S(=O)(=O)NCC[C@H]1CC[C@@H](NC(=O)C2CCCCC2)[C@@H](CO)O1	none
C[C@@H](O)C#Cc1ccc2c(c1)O[C@@H](CN(C)Cc1cncnc1)[C@@H](C)CN([C@@H](C)CO)S2(=O)=O	GASC1 inh 36, IDH1 mut inh 34
CC(C)CC#Cc1ccc2c(c1)O[C@@H](CN(C)C(=O)c1cccnc1)[C@@H](C)CN([C@@H](C)CO)S2(=O)=O	GASC1 inh 47, IDH1 mut inh 39
Cn1c(SCC(=O)Nc2cccc(Br)c2)nnc1-c1cccs1	none (no result: GASC1 inh)
Cc1ccccc1N(CC(=O)Nc1cccc(Cl)c1Cl)S(C)(=O)=O	none (no result: GASC1 inh)
Cc1cc(C)cc(NC(=O)c2ccc(CSc3nnc(-c4cccc([N+](=O)[O-])c4)n3C)cc2)c1	none (no result: GASC1 inh)
COc1ccc(NC(=O)N(C)C[C@@H]2Oc3cc(-c4ccncc4)ccc3S(=O)(=O)N([C@@H](C)CO)C[C@@H]2C)cc1	none
Cc1cc(C)n2nc(SCC(=O)c3ccc4c5c(cccc35)CC4)nc2n1	none (no result: GASC1 inh)
O=C(CC1(O)C(=O)Nc2ccc(I)cc21)c1ccccn1 (stereo not given)	none (no result: GASC1 inh)
COc1ccc(-c2cnc3c(c2)C(=O)N([C@@H](C)CO)C[C@H](C)[C@@H](CN(C)C(=O)Cc2ccncc2)O3)cc1	IDH1 mut inh 41
CCC(=O)N(C)C[C@@H]1Oc2cc(C#Cc3ccccc3)ccc2S(=O)(=O)N([C@H](C)CO)C[C@@H]1C	none
Cc1ccc(-n2nc3ccc(NC(=O)COc4cccc(C)c4)cc3n2)cc1	none (no result: GASC1 inh)
CC1(C)CC[C@]2(C(=O)O[C@@H]3O[C@H](CO)[C@@H](O)[C@H](O)[C@H]3O)CC[C@]3(C)C(=CCC4[C@@]5(C)CC[C@@H](O[C@@H]6O[C@H](C(=O)O)[C@@H](O[C@@H]7OC[C@@H](O)[C@H](O)[C@H]7O)[C@H](O[C@@H]7OC[C@](O)(CO)[C@H]7O)[C@H]6O)C(C)(C)C5CC[C@]43C)C2C1 (stereo not given in full)	none (no result: GASC1 inh)
O=C(Nc1ccc(Cl)cc1Cl)NC(Cc1ccc(O)cc1)C(=O)O (stereo not given)	none (no result: GASC1 inh)
C[C@H](O)C#Cc1ccc2c(c1)O[C@H](CN(C)Cc1cncnc1)[C@@H](C)CN([C@@H](C)CO)S2(=O)=O	none
Cc1noc(C)c1NC(=O)N(C)C[C@H]1Oc2cc(C#CCN(C)C)ccc2S(=O)(=O)N([C@H](C)CO)C[C@@H]1C	none
C[C@H](CO)N1C[C@H](C)[C@H](CN(C)C(=O)NC2CCCCC2)Oc2ncc(Br)cc2C1=O	IDH1 mut inh 35
COc1ccccc1S(=O)(=O)N[C@H]1CC[C@H](CCNC(=O)C2CCCC2)O[C@H]1CO	GASC1 inh 50, IDH1 mut inh inconclusive
COC(=O)c1ccc(OC(=O)CS(=O)c2ccc(C(F)(F)F)cc2[N+](=O)[O-])cc1 (stereo not given)	none (no result: GASC1 inh)
COC(=O)c1ccc(C)c(NC(=O)COc2ccccc2C)c1	none (no result: GASC1 inh)
COc1cccc(-c2nnc(SCC(=O)Nc3cccc(Cl)c3)n2C)c1	none (no result: GASC1 inh)
CCC(=O)N(C)C[C@@H]1Oc2cc(C#Cc3ccccc3)ccc2S(=O)(=O)N([C@@H](C)CO)C[C@@H]1C	GASC1 inh 34
CCCC#Cc1ccc2c(c1)O[C@@H](CN(C)Cc1cccnc1)[C@@H](C)CN([C@@H](C)CO)S2(=O)=O	IDH1 mut inh 53
Cc1ccccc1S(=O)(=O)NCC[C@H]1CC[C@H](NC(=O)C2CCCCC2)[C@H](CO)O1	GASC1 inh 82, IDH1 mut inh 88
COc1ccc(NC(=O)N(C)C[C@@H]2Oc3cc(-c4ccncc4)ccc3S(=O)(=O)N([C@H](C)CO)C[C@@H]2C)cc1	GASC1 inh 37, IDH1 mut inh 71
C[C@H]1CN([C@@H](C)CO)C(=O)c2cc(Br)cnc2O[C@@H]1CN(C)C(=O)NC1CCCCC1	none (no result: IDH1 mut inh)
CCOc1cccc(NC(=O)C2CC(=O)N(/N=C(\C)c3ccc(Br)s3)C(=N)S2)c1 (stereo not given)	none (no result: GASC1 inh)
Cc1noc(C)c1NC(=O)N(C)C[C@@H]1Oc2cc(C#CCN(C)C)ccc2S(=O)(=O)N([C@H](C)CO)C[C@H]1C	GASC1 inh 52, IDH1 mut inh 44
COc1ccccc1S(=O)(=O)N[C@H]1CC[C@H](CCNC(=O)C2CCCCC2)O[C@@H]1CO	none
Cn1c(SCC(=O)c2ccccc2)nnc1-c1cc2ccccc2o1	none (no result: GASC1 inh)
COc1ccc(-c2ccc3c(c2)O[C@H](CN(C)C(=O)c2ccccc2F)[C@H](C)CN([C@H](C)CO)S3(=O)=O)cc1	GASC1 inh 45, IDH1 mut inh inconclusive
c1ccc(-c2noc(COc3cccc4ccccc34)n2)nc1	none (no result: GASC1 inh)
COCC#Cc1ccc2c(c1)O[C@H](CN(C)Cc1cccnc1)[C@@H](C)CN([C@@H](C)CO)S2(=O)=O	none
COc1ccc(OC)c(NC(=O)Cc2c(OC)ccc3cc(Br)ccc23)c1	none (no result: GASC1 inh)
Cc1ccc(Cl)cc1NC(=O)CSc1nc2c(c(C(F)(F)F)c1C#N)CCCC2	none (no result: GASC1 inh)
CCCN1[C@H](C(=O)N[C@@H](C)c2ccccc2)[C@@H](CO)[C@@H]2Cn3c(cccc3=O)[C@@H]21	GASC1 inh 38 (no result: IDH1 mut inh)
NS(=O)(=O)c1ccc(NC(=S)NCCN2CCOCC2)cc1	none (no result: GASC1 inh)
C[C@@H]1CN([C@@H](C)CO)S(=O)(=O)c2ccc(C3=CCCCC3)cc2O[C@H]1CN(C)C(=O)Cc1ccncc1	IDH1 mut inh 58
CCCC#Cc1ccc2c(c1)O[C@H](CN(C)Cc1cccnc1)[C@H](C)CN([C@H](C)CO)S2(=O)=O	none
COC(=O)CCSc1nc(SC)nc2sc3c(c12)CC(C)(C)OC3	none (no result: GASC1 inh)
CC(=O)N(C)C[C@H]1Oc2ncc(-c3ccc(C#N)cc3)cc2C(=O)N([C@H](C)CO)C[C@@H]1C	GASC1 inh 32
Cc1cc(I)ccc1NC(=O)CN(c1ccc(F)c(Cl)c1)S(C)(=O)=O	none (no result: GASC1 inh)
CCCN1[C@@H]2c3cccc(=O)n3C[C@@H]2[C@@H](CO)[C@@H]1C(=O)N[C@@H](C)c1ccccc1	none (no result: IDH1 mut inh)
COCC#Cc1ccc2c(c1)O[C@@H](CN(C)Cc1cccnc1)[C@@H](C)CN([C@@H](C)CO)S2(=O)=O	GASC1 inh 44, IDH1 mut inh 65
CO[C@H]1CN(C)C(=O)c2ccc(NS(=O)(=O)c3cccc(Cl)c3)cc2OC[C@@H](C)NC[C@H]1C	GASC1 inh 43, IDH1 mut inh 72
O=S(c1ccccc1)c1ccc2nnnn2n1 (stereo not given)	IDH1 mut inh 62 (no result: GASC1 inh)
C[C@@H]1CN([C@H](C)CO)S(=O)(=O)c2ccc(-c3cccc(F)c3)cc2O[C@@H]1CN(C)S(=O)(=O)c1ccc(F)cc1	none (no result: IDH1 mut inh)
CC(C)CC#Cc1ccc2c(c1)O[C@H](CN(C)C(=O)c1cccnc1)[C@@H](C)CN([C@@H](C)CO)S2(=O)=O	none
